From paper PMC8865373 (Biochemistry, 2021)
Where a SMILES comes first, the peptide text is derived from it. Where no end group is shown, it is not given here. [ ]: non-standard residue; d: D form. pS = N[C@@H](COP(=O)(O)O)C(=O)O

Assays:
[1] = target: T1, TAZ2 domain of CBP (residues 1764–1855) (Mus musculus, UniProt P45481); test: Fluorescence anisotropy competition with Alexa594-labeled E7; format: binding; details: ratio of fluorescence anisotropy competition KDs
T1 sequence (P45481 1764-1855): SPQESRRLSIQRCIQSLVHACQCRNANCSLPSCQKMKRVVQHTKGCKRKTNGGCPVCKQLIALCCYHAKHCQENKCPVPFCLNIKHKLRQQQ
Method in brief: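 Tracer: Alexa Fluor 594-labelled E7(1–51) C24A/A50C (dye at position 50), 20 nM, in 20 mM Tris, 50 mM NaCl, 1 mM DTT, pH 7.0. It was pre-bound to 0.8 μM TAZ2 (>90% saturation). Unlabelled E7 peptides were titrated in and the anisotropy decrease read at 590/617 nm. Apparent KD came from a competition fit using the tracer KD from direct TAZ2 titration.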

TAZ2 = details: doubly-phosphorylated peptide; fluorescence anisotropy and NMR spectroscopy; cited from earlier work

Molecule	KD of CR2 relative to the preceding CR1 motif (stronger) [1]	binding affinity for TAZ2 (TAZ2)
CC(C)C[C@H](NC(=O)[C@H](CCC(N)=O)NC(=O)[C@H](CCC(=O)O)NC(=O)[C@H](Cc1ccc(O)cc1)NC(=O)[C@H](CS)NC(=O)[C@H](Cc1ccc(O)cc1)NC(=O)[C@H](CC(C)C)NC(=O)[C@H](CC(=O)O)NC(=O)[C@@H](NC(=O)[C@@H](NC(=O)[C@@H](N)CCC(=O)O)[C@@H](C)O)[C@@H](C)O)C(=O)N[C@@H](CC(N)=O)C(=O)N[C@@H](CC(=O)O)C(=O)N[C@@H](CO)C(=O)N[C@@H](CO)C(=O)N[C@@H](CCC(=O)O)C(=O)N[C@@H](CCC(=O)O)C(=O)N[C@@H](CCC(=O)O)C(=O)N[C@@H](CC(=O)O)C(=O)N[C@@H](CCC(=O)O)C(=O)O [CR2(18–37)] (H-ETTDLYCYEQLNDSSEEEDE-OH)	seven-fold	–
ppE7(1–51): doubly-phosphorylated (S31, S32) HPV16 E7(1–51) peptide (MHGDTPTLHEYMLDLQPETTDLYCYEQLND[pS][pS]EEEDEIDGPAGQAEPDRAH)	–	low nanomolar range
